Assay results from ChEMBL document CHEMBL3352430, “4-Aminopyridyl-based CYP51 inhibitors as anti-Trypanosoma cruzi drug leads with improved pharmacokinetic profile and in vivo potency” (J Med Chem, 2014).

Test system: Heart
Assay: Drug uptake in mouse heart at 50 mg/kg, po in 20% Kolliphor measured at 8 hrs post dose
Assay type: ADME, organism-based
Set-up: dose 50 mg/kg, route oral
Settings: in vivo; call rule not given here
In short: (§1)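 Female Swiss Webster mice, 8 weeks old, given a single 50 mg/kg oral gavage dose in 20% HPβCD or 20% Kolliphor. Tissues taken from three mice at 2 and 8 h post dose. Homogenized by probe sonication in PBS (1:4 w/v), protein precipitated with acetonitrile, and compound measured by LC-MS/MS in μM.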

**Q.** For `O=C(N[C@H](Cc1c[nH]c2ccccc12)C(=O)Nc1ccncc1)c1ccc(-c2ccc(F)c(C(F)(F)F)c2)cc1F`, which Drug uptake is on record?
**A.** Its Drug uptake is “Active”.

Test system: Heart
Assay: Drug uptake in mouse heart at 50 mg/kg, po in 20% HP-beta-CD measured at 8 hrs post dose
Assay type: ADME, organism-based
Set-up: dose 50 mg/kg, route oral
Settings: in vivo
In short: as §1

**Q.** Which Drug uptake does the source give for `O=C(N[C@H](Cc1c[nH]c2ccccc12)C(=O)Nc1ccncc1)c1ccc(-c2ccc(F)c(C(F)(F)F)c2)cc1F` here?
**A.** Its Drug uptake is “Active”.

Test system: not listed separately
Assay: Clearance in mouse at 50 mg/kg, po in 20% Kolliphor
Assay type: ADME, organism-based
Set-up: dose 50 mg/kg, route oral
Settings: in vivo
In short: (§2)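 Female Swiss Webster mice, 8 weeks old, given one oral gavage dose of 50 mg/kg as a 10 mg/mL preparation in the named vehicle (20% HPβCD suspension or 20% Kolliphor). Plasma sampled at about 0.25, 0.5, 1, 2, 4, 6, 8, 12 and 24 h, n = 3 per time point. Protein precipitated with 5 volumes acetonitrile, filtered, then LC-MS/MS. Values are averages of three mice.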

**Q.** Which CL/F does the source give for `O=C(N[C@H](Cc1c[nH]c2ccccc12)C(=O)Nc1ccncc1)c1ccc(-c2ccc(F)c(C(F)(F)F)c2)cc1F` here?
**A.** Its CL/F is 17.4 mL/min/kg.

Test system: C2C12
Assay: Cytotoxicity against mouse C2C12 cells up to 10 uM
Assay type: cell-based
Settings: not given
In short: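 Mouse C2C12 myoblasts infected with T. cruzi CA-I/72, then exposed at 24 h postinfection to compound at 10 μM down to 5 pM in 5-fold steps for 72 h at 37 °C. Cells fixed in paraformaldehyde, stained with DAPI and scored by automated imaging. Triplicate wells; uninfected and infected untreated wells as controls.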

**Q.** Which Activity does the source give for `O=C(N[C@H](Cc1c[nH]c2ccccc12)C(=O)Nc1ccncc1)c1ccc(-c2ccc(F)c(C(F)(F)F)c2)cc1F` here?
**A.** Its Activity is “Non-toxic”.

Test system: Liver
Assay: Drug uptake in mouse liver at 50 mg/kg, po in 20% HP-beta-CD measured at 8 hrs post dose
Assay type: ADME, organism-based
Set-up: dose 50 mg/kg, route oral
Settings: in vivo
In short: as §1

**Q.** Which Drug uptake does the source give for `O=C(N[C@H](Cc1c[nH]c2ccccc12)C(=O)Nc1ccncc1)c1ccc(-c2ccc(F)c(C(F)(F)F)c2)cc1F` here?
**A.** Its Drug uptake is “Active”.

Test system: Intestine
Assay: Drug uptake in mouse intestine at 50 mg/kg, po in 20% HP-beta-CD measured at 8 hrs post dose
Assay type: ADME, organism-based
Set-up: dose 50 mg/kg, route oral
Settings: in vivo
In short: as §1

**Q.** Which Drug uptake does the source give for `O=C(N[C@H](Cc1c[nH]c2ccccc12)C(=O)Nc1ccncc1)c1ccc(-c2ccc(F)c(C(F)(F)F)c2)cc1F` here?
**A.** Its Drug uptake is “Active”.

Molecular target: Cytochrome P450 2C9 (Homo sapiens, UniProt P11712)
Assay: Inhibition of CYP2C9 in human liver microsomes at 1 uM
Assay type: ADME
Settings: not given

Sequence of Cytochrome P450 2C9 (P11712 whole entry): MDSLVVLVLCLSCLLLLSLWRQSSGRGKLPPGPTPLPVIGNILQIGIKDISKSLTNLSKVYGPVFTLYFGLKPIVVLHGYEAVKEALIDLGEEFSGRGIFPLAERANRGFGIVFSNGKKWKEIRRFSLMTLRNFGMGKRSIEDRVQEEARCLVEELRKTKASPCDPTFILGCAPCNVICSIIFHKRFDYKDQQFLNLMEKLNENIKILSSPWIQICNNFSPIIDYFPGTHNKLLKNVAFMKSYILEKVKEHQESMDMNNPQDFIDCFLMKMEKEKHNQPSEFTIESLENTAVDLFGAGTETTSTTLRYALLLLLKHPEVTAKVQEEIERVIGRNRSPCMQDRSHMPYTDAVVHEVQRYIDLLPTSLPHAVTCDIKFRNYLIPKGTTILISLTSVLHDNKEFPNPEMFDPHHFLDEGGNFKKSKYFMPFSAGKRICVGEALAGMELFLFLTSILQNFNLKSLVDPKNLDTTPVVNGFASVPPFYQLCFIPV

**Q.** For `O=C(N[C@H](Cc1c[nH]c2ccccc12)C(=O)Nc1ccncc1)c1ccc(-c2ccc(F)c(C(F)(F)F)c2)cc1F`, which “inhibition (INH)” value is on record?
**A.** Its value is 96%.

Test system: not listed separately
Assay: Half life in mouse at 50 mg/kg, po in 20% Kolliphor
Assay type: ADME, organism-based
Set-up: dose 50 mg/kg, route oral
Settings: in vivo
In short: as §2

**Q.** For `O=C(N[C@H](Cc1c[nH]c2ccccc12)C(=O)Nc1ccncc1)c1ccc(-c2ccc(F)c(C(F)(F)F)c2)cc1F`, which half-life is on record?
**A.** Its half-life is 3.1 h.

Test system: not listed separately
Assay: Cmax in mouse at 50 mg/kg, po in 20% Kolliphor
Assay type: ADME, organism-based
Set-up: dose 50 mg/kg, route oral
Settings: in vivo
In short: as §2

**Q.** With `O=C(N[C@H](Cc1c[nH]c2ccccc12)C(=O)Nc1ccncc1)c1ccc(-c2ccc(F)c(C(F)(F)F)c2)cc1F` as the molecule, how does the Cmax read?
**A.** Its Cmax is 7.35 µM.

Test system: not listed separately
Assay: Tmax in mouse at 50 mg/kg, po in 20% HP-beta-CD
Assay type: ADME, organism-based
Set-up: dose 50 mg/kg, route oral
Settings: in vivo
In short: as §2

**Q.** For `O=C(N[C@H](Cc1c[nH]c2ccccc12)C(=O)Nc1ccncc1)c1ccc(-c2ccc(F)c(C(F)(F)F)c2)cc1F`, which Tmax is on record?
**A.** Its Tmax is 4.67 h.

Test system: not listed separately
Assay: Drug uptake in mouse skeletal muscle at 50 mg/kg, po in 20% Kolliphor measured at 8 hrs post dose
Assay type: ADME, organism-based, Muscle tissue
Set-up: dose 50 mg/kg, route oral
Settings: in vivo
In short: as §1

**Q.** Which Drug uptake does the source give for `O=C(N[C@H](Cc1c[nH]c2ccccc12)C(=O)Nc1ccncc1)c1ccc(-c2ccc(F)c(C(F)(F)F)c2)cc1F` here?
**A.** The Drug uptake was “Active”.

Test system: not listed separately
Assay: Half life in mouse at 50 mg/kg, po in 20% HP-beta-CD
Assay type: ADME, organism-based
Set-up: dose 50 mg/kg, route oral
Settings: in vivo
In short: as §2

**Q.** With `O=C(N[C@H](Cc1c[nH]c2ccccc12)C(=O)Nc1ccncc1)c1ccc(-c2ccc(F)c(C(F)(F)F)c2)cc1F` as the molecule, how does the half-life read?
**A.** The half-life was 2.5 h.

Test system: Lung
Assay: Drug uptake in mouse lung at 50 mg/kg, po in 20% Kolliphor measured at 8 hrs post dose
Assay type: ADME, organism-based
Set-up: dose 50 mg/kg, route oral
Settings: in vivo
In short: as §1

**Q.** With `O=C(N[C@H](Cc1c[nH]c2ccccc12)C(=O)Nc1ccncc1)c1ccc(-c2ccc(F)c(C(F)(F)F)c2)cc1F` as the molecule, how does the Drug uptake read?
**A.** The Drug uptake was “Active”.

Test system: not listed separately
Assay: Cmax in mouse at 50 mg/kg, po in 20% HP-beta-CD
Assay type: ADME, organism-based
Set-up: dose 50 mg/kg, route oral
Settings: in vivo
In short: as §2

**Q.** With `O=C(N[C@H](Cc1c[nH]c2ccccc12)C(=O)Nc1ccncc1)c1ccc(-c2ccc(F)c(C(F)(F)F)c2)cc1F` as the molecule, how does the Cmax read?
**A.** Its Cmax is 5.1 µM.

Molecular target: T1, Cytochrome P450 1A2 (Homo sapiens, UniProt P05177)
T1 sequence (P05177 whole entry): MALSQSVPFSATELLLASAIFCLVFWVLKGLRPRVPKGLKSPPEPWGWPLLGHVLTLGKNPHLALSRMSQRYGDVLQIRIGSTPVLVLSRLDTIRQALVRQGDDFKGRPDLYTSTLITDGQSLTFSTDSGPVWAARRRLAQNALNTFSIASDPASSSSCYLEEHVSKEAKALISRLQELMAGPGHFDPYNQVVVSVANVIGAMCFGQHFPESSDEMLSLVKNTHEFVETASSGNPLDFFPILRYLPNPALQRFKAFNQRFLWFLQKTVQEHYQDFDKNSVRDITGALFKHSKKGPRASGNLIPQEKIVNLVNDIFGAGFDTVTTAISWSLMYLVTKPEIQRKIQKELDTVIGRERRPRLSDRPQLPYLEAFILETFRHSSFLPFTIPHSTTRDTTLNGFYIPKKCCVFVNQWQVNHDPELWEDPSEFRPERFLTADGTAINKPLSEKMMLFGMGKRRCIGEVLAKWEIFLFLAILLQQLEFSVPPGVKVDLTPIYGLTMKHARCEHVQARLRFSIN
Assay: Inhibition of CYP1A2 in human liver microsomes at 1 uM
Assay type: ADME
Settings: not given

**Q.** Which “inhibition (INH)” value does the source give for `O=C(N[C@H](Cc1c[nH]c2ccccc12)C(=O)Nc1ccncc1)c1ccc(-c2ccc(F)c(C(F)(F)F)c2)cc1F` here?
**A.** Its value is 2%.

Molecular target: Cytochrome P450 2D6 (Homo sapiens, UniProt P10635)
Assay: Inhibition of CYP2D6 in human liver microsomes at 1 uM
Assay type: ADME
Settings: not given

Sequence of Cytochrome P450 2D6 (P10635 whole entry): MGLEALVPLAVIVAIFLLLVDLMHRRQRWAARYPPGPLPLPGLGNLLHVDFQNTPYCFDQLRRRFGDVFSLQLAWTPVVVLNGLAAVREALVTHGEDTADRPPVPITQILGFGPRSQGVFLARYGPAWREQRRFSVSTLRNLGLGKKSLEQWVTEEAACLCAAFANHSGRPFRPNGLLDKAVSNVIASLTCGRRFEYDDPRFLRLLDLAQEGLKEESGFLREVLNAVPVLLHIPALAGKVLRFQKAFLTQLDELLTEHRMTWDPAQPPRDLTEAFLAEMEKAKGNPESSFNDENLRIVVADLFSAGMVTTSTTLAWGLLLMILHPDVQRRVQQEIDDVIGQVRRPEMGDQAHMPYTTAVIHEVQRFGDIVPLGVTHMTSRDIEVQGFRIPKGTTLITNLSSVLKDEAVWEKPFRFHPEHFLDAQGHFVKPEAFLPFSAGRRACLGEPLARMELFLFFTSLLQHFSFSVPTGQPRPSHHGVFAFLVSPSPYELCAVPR

**Q.** Which “inhibition (INH)” value does the source give for `O=C(N[C@H](Cc1c[nH]c2ccccc12)C(=O)Nc1ccncc1)c1ccc(-c2ccc(F)c(C(F)(F)F)c2)cc1F` here?
**A.** The value was 36%.

Test system: not listed separately
Assay: AUClast in mouse at 50 mg/kg, po in 20% HP-beta-CD
Assay type: ADME, organism-based, Plasma
Set-up: time 0 - last, dose 50 mg/kg, route oral
Settings: plasma
In short: as §2

**Q.** For `O=C(N[C@H](Cc1c[nH]c2ccccc12)C(=O)Nc1ccncc1)c1ccc(-c2ccc(F)c(C(F)(F)F)c2)cc1F`, which AUC(0-t) is on record?
**A.** Its AUC(0-t) is 26.6 µM·h.
